# Data published in ChEMBL document CHEMBL1765045, “Fine-tuning the selectivity of aldosterone synthase inhibitors: structure-activity and structure-selectivity insights from studies of heteroaryl substituted 1,2,5,6-tetrahydropyrrolo[3,2,1-ij]quinolin-4-one derivatives” (J Med Chem, 2011).
# Target: T1, Cytochrome P450 11B2, mitochondrial (Homo sapiens, UniProt P19099)
# T1 sequence (P19099 whole entry): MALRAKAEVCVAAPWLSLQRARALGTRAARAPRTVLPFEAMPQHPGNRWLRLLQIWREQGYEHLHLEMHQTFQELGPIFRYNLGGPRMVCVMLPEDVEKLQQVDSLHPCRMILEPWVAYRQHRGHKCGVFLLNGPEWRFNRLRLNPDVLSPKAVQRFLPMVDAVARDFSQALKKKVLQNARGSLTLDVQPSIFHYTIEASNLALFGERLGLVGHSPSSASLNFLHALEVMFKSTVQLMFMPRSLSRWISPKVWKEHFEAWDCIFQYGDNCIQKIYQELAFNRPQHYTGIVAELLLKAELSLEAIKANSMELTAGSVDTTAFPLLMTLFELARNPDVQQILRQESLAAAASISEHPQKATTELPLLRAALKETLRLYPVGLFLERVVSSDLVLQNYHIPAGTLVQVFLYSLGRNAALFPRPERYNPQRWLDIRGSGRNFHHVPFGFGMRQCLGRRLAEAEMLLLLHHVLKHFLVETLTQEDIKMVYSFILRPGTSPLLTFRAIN
# Assay: Inhibition of human CYP11B2 expressed in hamster V79 MZh cells assessed as conversion of [4-14C]-11-deoxycorticosterone substrate at 500 nM by HPTLC assay
# Assay type: cell-based
# Settings: V79MZh
# How it was run: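 V79 MZh cells expressing human CYP11B2 given [4-14C]-11-deoxycorticosterone, 100 nM, with inhibitor at a single 500 nM concentration. Ethyl acetate extraction, then HPTLC/phosphoimager readout of conversion. Percent inhibition is the mean of at least three experiments.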
row,inhibition at 0.5 µM [%],Compound
1,94,O=C1CCc2cc(-c3cncc(O)c3)cc3c2N1CC3
2,48,CC1(C)CC(=O)N2CCc3cc(-c4cccnc4)cc1c32
3,97,O=C1CCc2cc(-c3cncc(F)c3)cc3c2N1CC3
4,86,COc1ccccc1-c1cncc(-c2cc3c4c(c2)CCN4C(=O)CC3)c1
5,96,O=C1CCc2cc(-c3cncc(-c4ccc(F)cc4)c3)cc3c2N1CC3
6,96,CC(C)Oc1cncc(-c2cc3c4c(c2)CCN4C(=O)CC3)c1
7,89,O=C1CCc2cc(-c3cncc(-c4ccc(F)c(F)c4)c3)cc3c2N1CC3
8,87,O=C1CCc2cc(-n3ccnc3)cc3c2N1CC3
9,81,O=C1CCc2cc(-c3cncc(-c4cc(F)cc(F)c4)c3)cc3c2N1CC3
10,80,O=C1CCc2cc(-c3cncc(-c4cc(F)ccc4F)c3)cc3c2N1CC3
11,80,O=C1CCc2cc(-c3cncc(-c4cccc(C(F)(F)F)c4)c3)cc3c2N1CC3
12,7,O=C1CCc2cc(-c3ccncc3)cc3c2N1CC3
13,95,COc1ccc(-c2cncc(-c3cc4c5c(c3)CCN5C(=O)CC4)c2)cc1

# Target: T2, CYP17 (Homo sapiens, UniProt P05093)
# T2 sequence (P05093 whole entry): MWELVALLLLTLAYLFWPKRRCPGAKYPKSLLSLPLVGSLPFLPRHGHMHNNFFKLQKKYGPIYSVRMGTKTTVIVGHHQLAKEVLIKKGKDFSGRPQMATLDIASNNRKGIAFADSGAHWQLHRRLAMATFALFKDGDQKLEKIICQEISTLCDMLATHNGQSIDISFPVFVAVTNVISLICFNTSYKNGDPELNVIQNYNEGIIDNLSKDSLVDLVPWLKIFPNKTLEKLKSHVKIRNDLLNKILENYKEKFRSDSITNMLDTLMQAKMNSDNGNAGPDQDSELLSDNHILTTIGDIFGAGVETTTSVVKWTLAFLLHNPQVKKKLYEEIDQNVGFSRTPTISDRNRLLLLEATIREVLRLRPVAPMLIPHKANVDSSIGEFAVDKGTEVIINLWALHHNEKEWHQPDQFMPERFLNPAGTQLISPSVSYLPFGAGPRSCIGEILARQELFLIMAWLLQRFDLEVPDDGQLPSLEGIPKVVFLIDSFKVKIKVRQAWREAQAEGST
# Assay: Inhibition of human CYP17 expressed in Escherichia coli using progesterone substrate at 2 uM
# Settings: recombinant human CYP17 expressed in Escherichia coli, probe progesterone
# How it was run: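 50000g sediment of E. coli homogenate recombinantly expressing human CYP17. Progesterone substrate at 25 μM, inhibitor tested at 2 μM.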
row,inhibition at 2 µM [%],Compound
1,< 5,O=C1CCc2cc(-c3cncc(F)c3)cc3c2N1CC3
2,< 5,O=C1CCc2cc(-c3cncc(-c4ccc(F)c(F)c4)c3)cc3c2N1CC3

# Target: T1, Cytochrome P450 11B2, mitochondrial
# Assay: Inhibition of human CYP11B2 expressed in hamster V79 MZh cells assessed as conversion of [4-14C]-11-deoxycorticosterone substrate by HPTLC assay
# Assay type: cell-based
# Settings: not given
# How it was run: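 Hamster V79 MZh fibroblasts expressing human CYP11B2 incubated with [4-14C]-11-deoxycorticosterone (100 nM) and inhibitor at ≥3 concentrations; reaction stopped with ethyl acetate, steroids extracted after shaking and centrifugation (10000g, 2 min). Substrate conversion read by HPTLC with phosphoimaging.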
row,IC50 [nM],Compound
1,4.3,O=C1CCc2cc(-c3cncc(O)c3)cc3c2N1CC3
2,4.4,O=C1CCc2cc(-c3cncc(F)c3)cc3c2N1CC3
3,2.4,COc1ccccc1-c1cncc(-c2cc3c4c(c2)CCN4C(=O)CC3)c1
4,0.9,O=C1CCc2cc(-c3cncc(-c4ccc(F)cc4)c3)cc3c2N1CC3
5,2.2,CC(C)Oc1cncc(-c2cc3c4c(c2)CCN4C(=O)CC3)c1
6,2.3,O=C1CCc2cc(-c3cncc(-c4ccc(F)c(F)c4)c3)cc3c2N1CC3
7,89,O=C1CCc2cc(-n3ccnc3)cc3c2N1CC3
8,18,O=C1CCc2cc(-c3cncc(-c4cc(F)cc(F)c4)c3)cc3c2N1CC3
9,3.6,O=C1CCc2cc(-c3cncc(-c4cc(F)ccc4F)c3)cc3c2N1CC3
10,33,O=C1CCc2cc(-c3cncc(-c4cccc(C(F)(F)F)c4)c3)cc3c2N1CC3
11,1.4,COc1ccc(-c2cncc(-c3cc4c5c(c3)CCN5C(=O)CC4)c2)cc1

# Target: T3, Cytochrome P450 11B1, mitochondrial (Homo sapiens, UniProt P15538)
# T3 sequence (P15538 whole entry): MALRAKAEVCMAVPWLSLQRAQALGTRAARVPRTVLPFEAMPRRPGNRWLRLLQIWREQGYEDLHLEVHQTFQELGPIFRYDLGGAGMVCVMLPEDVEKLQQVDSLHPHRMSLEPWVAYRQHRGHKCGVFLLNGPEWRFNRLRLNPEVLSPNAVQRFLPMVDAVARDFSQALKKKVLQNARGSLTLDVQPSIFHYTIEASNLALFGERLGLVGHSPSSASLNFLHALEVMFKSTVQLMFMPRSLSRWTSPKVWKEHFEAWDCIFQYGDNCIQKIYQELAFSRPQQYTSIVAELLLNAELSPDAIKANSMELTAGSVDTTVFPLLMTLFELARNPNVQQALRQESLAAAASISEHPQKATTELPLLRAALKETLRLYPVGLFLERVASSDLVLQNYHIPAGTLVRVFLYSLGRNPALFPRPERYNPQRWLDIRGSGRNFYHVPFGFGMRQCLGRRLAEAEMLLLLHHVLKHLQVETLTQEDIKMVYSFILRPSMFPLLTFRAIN
# Assay: Inhibition of human CYP11B1 expressed in hamster V79 MZh cells assessed as conversion of [4-14C]-11-deoxycorticosterone substrate by HPTLC assay
# Assay type: cell-based
# Settings: not given
# How it was run: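 V79 MZh hamster fibroblasts stably expressing human CYP11B1 or CYP11B2 incubated with [4-14C]-11-deoxycorticosterone, 100 nM, plus inhibitor at ≥3 concentrations. Reaction stopped with ethyl acetate, steroids extracted into the organic phase, and substrate conversion quantified by HPTLC with phosphoimaging. IC50 is the mean of at least three experiments.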
row,IC50 [nM],Compound
1,2040,O=C1CCc2cc(-c3cncc(O)c3)cc3c2N1CC3
2,1290,O=C1CCc2cc(-c3cncc(F)c3)cc3c2N1CC3
3,128,COc1ccccc1-c1cncc(-c2cc3c4c(c2)CCN4C(=O)CC3)c1
4,40,O=C1CCc2cc(-c3cncc(-c4ccc(F)cc4)c3)cc3c2N1CC3
5,103,CC(C)Oc1cncc(-c2cc3c4c(c2)CCN4C(=O)CC3)c1
6,496,O=C1CCc2cc(-c3cncc(-c4ccc(F)c(F)c4)c3)cc3c2N1CC3
7,2080,O=C1CCc2cc(-n3ccnc3)cc3c2N1CC3
8,1750,O=C1CCc2cc(-c3cncc(-c4cc(F)cc(F)c4)c3)cc3c2N1CC3
9,183,O=C1CCc2cc(-c3cncc(-c4cc(F)ccc4F)c3)cc3c2N1CC3
10,4650,O=C1CCc2cc(-c3cncc(-c4cccc(C(F)(F)F)c4)c3)cc3c2N1CC3
11,21,COc1ccc(-c2cncc(-c3cc4c5c(c3)CCN5C(=O)CC4)c2)cc1
